Tests used:
[1] = Association constant of hematin-aminoquinoline complex formation reported by spectrophotometric titration in aqueous dimethyl sulfoxide(DMSO) at pH 7.5; type: ADME; conditions: buffer
In short: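 Spectrophotometric titration of monomeric hematin with aminoquinoline, fitted to 1:1 complex formation. Run at 25 °C, pH 7.5, in 40% aqueous DMSO with 20 mM HEPES. Reported as log K, the average of three independent measurements ± 1 SEM.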

[2] = Acid dissociation constant of the tertiary ammonium group; type: ADME; conditions: read-out: pKa2
In short: (§1)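 Glass-electrode potentiometric titration under nitrogen at 25 °C in 0.15 M NaCl background electrolyte. Data were fitted to give two pKa values per aminoquinoline. Reported values are the average of three independent measurements, with error given as 1 SD.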

Plasmodium falciparum = test: In vitro antiplasmodial activity against chloroquine-sensitive Plasmodium falciparum D10; type: functional, organism-based
[3] = Normalised IC50 was measured; type: functional
In short: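 Normalized IC50 is the D10 P. falciparum IC50 multiplied by α. α is the compound's calculated vacuolar accumulation ratio divided by chloroquine's, both from measured pKa values, assuming vacuolar pH 5.5 and external pH 7.4.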

[4] = Acid dissociation constant of the quinolinium cation; type: ADME; conditions: read-out: pKa1; in short: as §1

Row | Compound | Log K [1] | pKa [2] | IC50 (Plasmodium falciparum) | IC50 [3] | pKa [4]
1 | CCN(CC)CCNc1ccnc2cc(OC)ccc12 | 4.83 | 9.5 | 448 nM | 399 nM | 8.09
2 | CCN(CC)CCNc1ccnc2cc(C)ccc12 | 4.86 | 9.51 | 82 nM | 74 nM | 8.12
3 | CCN(CC)CCNc1ccnc2cc(Br)ccc12 | 4.99 | 7.97 | 36 nM | 28 nM | 7.93
4 | CCN(CC)CCNc1ccnc2cc(I)ccc12 | 5.02 | 7.79 | 35 nM | 17 nM | 7.48
5 | CCN(CC)CCNc1ccnc2cc(Cl)ccc12 | 5.81 | 8.83 | 37 nM | 23 nM | 7.56
6 | CCN(CC)CCNc1ccnc2ccccc12 | 4.75 | 9.42 | 1060 nM | 892 nM | 7.96
7 | CCN(CC)CCNc1ccnc2cc(O)ccc12 | 4.48 | 8.95 | 3070 nM | 700 nM | 6.82
8 | CCN(CC)CCNc1ccnc2cc(C(F)(F)F)ccc12 | 4.67 | 7.65 | 99 nM | 48 nM | 7.5
9 | CCN(CC)CCNc1ccnc2cc([N+](=O)[O-])ccc12 | 4.65 | 8.8 | 325 nM | 28 nM | 6.28
10 | CCN(CC)CCNc1ccnc2cc(N)ccc12 | 4.35 | 10 | > 5000 nM | > 4830 nM | 8.36
11 | CCN(CC)CCNc1ccnc2cc(F)ccc12 | 4.6 | 9.24 | 138 nM | 92 nM | 7.62

Source: ChEMBL document CHEMBL1135536, “Structure-activity relationships in 4-aminoquinoline antiplasmodials. The role of the group at the 7-position” (J Med Chem, 2002)
